Screening data from PubChem BioAssay.
Hits are enriched below; roughly 3.1% of the tested compounds scored in any of these assays.
INS-1E GSIS act: primary screen for activators of insulin secretion dependent on glucose, INS-1E cells, GLuc reporter luminescence. activation, % at 16.6 µM. AID 743287. INS-1E GLuc reporter insulin secretion, 2-3 h. hit rate 0.61% among 370,000;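 active means lowest replicate activation of at least 40%, so every replicate reaches that level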
Ecoli rRNA inh: inhibits bacterial ribosomal RNA function over humanized ribosomes; E. coli WT GFP vs humanized-ribosome RFP mutants, fluorescence, 24 h; active compounds read low; DMSO median 0, no signal -100; GFP signal change (wild-type ribosome), % (no concentration beside the values); hit rate 1.6% among 350,000; AID 720706;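 active means significant combined selectivity score with lowered wild-type GFP, culture density cut under 30%, mutant RFP and density less affected; inactive means any of these conditions unmet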
miR122 inh: miR-122 inhibition in Huh7 cells. Huh7 miR-122 Renilla luciferase sensor, 48 h; neutral wells = 0, positive control = 100. activation (reporter increase), % at 12.5 µM. hit rate 0.3% among 340,000;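 active means mean replicate activation score at least 90 and every replicate individually at or above 90; inconclusive means only one of the two criteria met; inactive means neither criterion met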;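 further: higher luciferase means less miR-122 activity so hits act as miR-122 inhibitors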
Env fusion inh: inhibitors of HIV Env-mediated cell fusion | HeLa-JRFL Env/CEM21 cell fusion, luciferase | inhibition, % at 12.3 µM | hit rate 1.1% among 360,000 | AID 651610;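 active means mean replicate inhibition score of at least 50 and every replicate individually at or above 50; inconclusive means only one of the two criteria met; inactive means mean below 50 and not all replicates reaching 50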
Cneo AK release: Cryptococcus neoformans lysis via adenylate kinase release | C. neoformans lysis, adenylate kinase release luminescence, 4 h; normalised: neutral wells 0, clomiphene wells 100 | hit rate 0.2% among 360,000 | lysis activity, % at 15 µM | AID 651654;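 active means mean lysis activity across replicates of at least 80%, whatever share of replicates individually reach that level; inactive means mean lysis activity below 80%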
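Material: C. neoformans cells | Amount: Yeast cell density of 5 × 10^6 cells/mL | Medium: Fresh YPD growth medium | Dosing: Single dose | Times: Static 4 h at 37 °C with compound, 1 h detection | Detection: AK luminescence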
CFTR F508del cor: correctors of CFTR F508del function in bronchial epithelial cells | hit rate 0.36% among 350,000 | CFBE cells, YFP halide quenching; stimulated with forskolin plus potentiator P3; % fluorescence drop versus neutral controls | activity (quench increase), % at 7.58 µM;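 active means mean added fluorescence quench of at least 8% versus neutral control, with both replicates also reaching 8%; inconclusive means only one of the mean or replicate conditions met; inactive means mean below 8% and not both replicates reaching 8%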;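 further: cells transiently co-express mutant CFTR-F508del with the halide-sensitive YFP; corrector assay measuring rescue of mutant channel to the surface after 24 h compound exposure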
Of the large screens only hits and unclear results are named; the others gave an inactive call; [ ] = dose if it differs, or a comment.

CC(C)(C)Nc1nc(SCc2ccccc2)nc(N2CCOCC2)n1	none (no result: INS-1E GSIS act, Ecoli rRNA inh, CFTR F508del cor)
COc1ccc(-c2noc(CCC(=O)N3CCN(c4cccc(C(F)(F)F)c4)CC3)n2)cc1	none (no result: INS-1E GSIS act, Ecoli rRNA inh, Env fusion inh, CFTR F508del cor)
CN1CCC(N(C)S(=O)(=O)c2ccc(NC(=O)COc3ccc(Br)cc3Cl)cc2)CC1	none (no result: miR122 inh, Cneo AK release)
O=C(NCc1ccc(Cl)cc1)c1cccc(S(=O)(=O)N2CCCC2)c1	Ecoli rRNA inh -19
On1ccccc1=S	INS-1E GSIS act 87 (no result: Ecoli rRNA inh)
CO[C@@H]1CC[C@@H]2CCOc3c(C#N)cccc3C(=O)N(C)C[C@@H](OC)[C@@H](C)C(=O)N(C)C[C@@H]1O2	none (no result: miR122 inh, CFTR F508del cor)
CC(C)NC(=O)N[C@H]1CC[C@H](CC(=O)NCCCN(C)C)O[C@@H]1CO	none (no result: Cneo AK release)
C[C@@H]1CCCCO[C@H](CN(C)C)[C@H](C)CN([C@H](C)CO)C(=O)c2cc(N(C)C)ccc2O1	none (no result: Cneo AK release)
CCCCCCCCOC(=O)c1c(CSC(=N)N)n(C)c2cc(Br)c(OC(C)=O)cc12	INS-1E GSIS act 269, Env fusion inh inconclusive
CCCCCCCCCCCCCCCC(=O)OCC1OC(n2ccc(N)nc2=O)C(O)C1O (stereo not given)	Env fusion inh 75 (no result: INS-1E GSIS act, Cneo AK release)
CSc1nc(NC(C)C)nc(N2CCOCC2)n1	INS-1E GSIS act 116 (no result: Ecoli rRNA inh, Env fusion inh, CFTR F508del cor)
C[C@H]1CCCCO[C@H](CN(C)C)[C@@H](C)CN([C@@H](C)CO)C(=O)c2cc(NC(=O)Nc3ccc(F)cc3)ccc2O1	none
CS(=O)(=O)N(Cc1cccc(CN(C(C(=O)O)c2ccccc2)S(C)(=O)=O)c1)C(C(=O)O)c1ccccc1 (stereo not given)	none
Cc1cc(C(=O)Nc2nc(-c3ccccn3)cs2)ccc1[N+](=O)[O-]	Ecoli rRNA inh -29, Env fusion inh inconclusive (no result: miR122 inh, Cneo AK release)
CC(Sc1ccc2ccccc2c1)C(=O)NC(N)=O (stereo not given)	none (no result: miR122 inh, Cneo AK release)
COc1ccccc1NS(=O)(=O)c1cc(NC(=O)CCC2CCCC2)ccc1N1CCOCC1	miR122 inh 119.0
Cc1ccc(NS(=O)(=O)c2ccc(NC(=O)C3CC3)cc2)cc1C	Ecoli rRNA inh -24
CCCNC(=O)C[C@@H]1C[C@H]2c3cc(NC(=O)Cc4ccncc4)ccc3O[C@H]2[C@@H](CO)O1	Env fusion inh 93[16.7 µM]
COc1ccc(S(=O)(=O)NCc2ccccc2)cc1	miR122 inh 113 (no result: INS-1E GSIS act, Ecoli rRNA inh, CFTR F508del cor)
COc1ccc2c3c([nH]c2c1)[C@@H](CO)N(Cc1ccncc1)CC31CN(S(C)(=O)=O)C1	none (no result: miR122 inh, Env fusion inh, Cneo AK release, CFTR F508del cor)
CC1=NN(C(N)=S)C(=O)C1N=Nc1ccccc1C (stereo not given)	INS-1E GSIS act 65 (no result: Ecoli rRNA inh, Env fusion inh, CFTR F508del cor)
C[C@H](CO)N1C[C@H](C)[C@@H](CN(C)C)Oc2ccc(NS(=O)(=O)c3cccs3)cc2CC1=O	none (no result: Env fusion inh)
O=C(c1ccccc1)N1CCCC(c2nc3c(nnn3Cc3ccccc3)c(=O)[nH]2)C1 (stereo not given)	none (no result: INS-1E GSIS act, Ecoli rRNA inh, CFTR F508del cor)
C[C@@H]1CN([C@H](C)CO)C(=O)c2cc(-c3ccncc3)cnc2O[C@H]1CN(C)C(=O)Nc1ccc2c(c1)OCO2	none
COc1ccc(CN(C)C[C@H]2OCCCC[C@H](C)Oc3ccc(NS(=O)(=O)c4ccc(F)cc4)cc3C(=O)N([C@@H](C)CO)C[C@H]2C)cc1	none
CC(=O)Nc1ccc(NC(=O)C(C)OC(=O)C23CC4CC(CC(Cl)(C4)C2)C3)cc1 (stereo not given)	Ecoli rRNA inh -26 (no result: Env fusion inh)
COc1cc2ccc(-c3ccc4ccccc4n3)cc2cc1OC	none (no result: INS-1E GSIS act, miR122 inh, Cneo AK release)
C/C=C/Cn1c(SC)nc2c1c(=O)[nH]c(=O)n2C	none (no result: INS-1E GSIS act, Ecoli rRNA inh, Env fusion inh, CFTR F508del cor)
COc1ccccc1N(C)S(=O)(=O)c1ccc(C(=O)Nc2ncc(C)s2)cc1	none
O=[N+]([O-])c1ccc(Sc2cccc[n+]2[O-])c2nonc12	CFTR F508del cor 45 (no result: miR122 inh, Cneo AK release)
O=C(c1ccc(Cl)c(Cl)c1)N1CCC(=O)N([C@H](COCc2ccc(Cl)cc2)Cc2ccccc2)CC1	none (no result: miR122 inh, Cneo AK release)
